Assay results reported in ChEMBL document CHEMBL1152649, “Synthesis, cytotoxicity and human telomerase inhibition activities of a series of 1,2-heteroannelated anthraquinones and anthra[1,2-d]imidazole-6,11-dione homologues” (2009).

What was measured:
Assay type in all cases: functional
K562 = experiment: Growth inhibition of human K562 cells
Procedure, shortened: (§1)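 NCI 60 cancer cell line screen run per the Developmental Therapeutics Program protocol. Dose–response curves were plotted against log10 drug concentration for each cell line within its subpanel, and mean graph midpoint values were calculated.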

U-251 = experiment: Growth inhibition of human U251 cells
Procedure, shortened: (§2)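 Assayed in the NCI 60 human cancer cell line panel under the Developmental Therapeutics Program protocol. For each line, dose–response curves were plotted against log10 drug concentration. In the one-dose screen at 10^-5 M, growth was given as percent of untreated control cells, and mean graph midpoint values were averaged.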

SK-MEL-2 = experiment: Growth inhibition of human SK-MEL-2 cells; procedure, shortened: as §2
A498 = experiment: Growth inhibition of human A498 cells; procedure, shortened: as §1
HOP-62 = experiment: Growth inhibition of human HOP62 cells; procedure, shortened: as §1
SNB-19 = experiment: Growth inhibition of human SNB19 cells; procedure, shortened: as §2
CAKI-1 = experiment: Growth inhibition of human Caki1 cells; procedure, shortened: as §1
EKVX = experiment: Growth inhibition of human EKVX cells; procedure, shortened: as §1
OVCAR-5 = experiment: Growth inhibition of human OVCAR5 cells; procedure, shortened: as §1
T47D = experiment: Growth inhibition of human T47D cells; procedure, shortened: as §2
SN12C = experiment: Growth inhibition of human SN12C cells; procedure, shortened: as §2
DU-145 = experiment: Growth inhibition of human DU145 cells; procedure, shortened: as §1
SNB-75 = experiment: Growth inhibition of human SNB75 cells; procedure, shortened: as §2
NCI/ADR-RES = experiment: Growth inhibition of human NCI/ADR-RES cells; procedure, shortened: as §1
RXF 393 = experiment: Growth inhibition of human RXF393 cells; procedure, shortened: as §2
NCI-H460 = experiment: Growth inhibition of human NCI-H460 cells; procedure, shortened: as §1
M14 = experiment: Growth inhibition of human M14 cells; procedure, shortened: as §1
UACC-62 = experiment: Growth inhibition of human UACC62 cells; procedure, shortened: as §2
IGROV-1 [1] = experiment: Growth inhibition of human IGROV1 cells; procedure, shortened: as §1
Malme-3M = experiment: Growth inhibition of human MALME-3M cells; procedure, shortened: as §1
SF-539 = experiment: Growth inhibition of human SF539 cells; procedure, shortened: as §2
786-0 = experiment: Growth inhibition of human 786-0 cells; procedure, shortened: as §1
MDA-MB-435 = experiment: Growth inhibition of human MDA-MB-435 cells; procedure, shortened: as §1
[2] = Growth inhibition of human […] cells; procedure, shortened: as §2
HCT-116 = experiment: Growth inhibition of human HCT116 cells; procedure, shortened: as §1
IGROV-1 [3] = experiment: Antiproliferative activity against human IGROV1 cells assessed as cell growth at 10 uM; settings: read-out: Activity
Procedure, shortened: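 NCI 60 cell line panel, single-dose screen (10^-5 M) run by the developmental therapeutics program protocol. Results are given as growth percent of treated cells relative to untreated control cells for each line.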

SK-MEL-5 = experiment: Growth inhibition of human SK-MEL-5 cells; procedure, shortened: as §2
HT-29 = experiment: Growth inhibition of human HT-29 cells; procedure, shortened: as §1
UACC-257 = experiment: Growth inhibition of human UACC257 cells; procedure, shortened: as §2
OVCAR-4 = experiment: Growth inhibition of human OVCAR4 cells; procedure, shortened: as §1
TK-10 = experiment: Growth inhibition of human TK10 cells; procedure, shortened: as §2
SF-295 = experiment: Growth inhibition of human SF295 cells; procedure, shortened: as §2
NCI-H522 = experiment: Growth inhibition of human NCI-H522 cells; procedure, shortened: as §1
CCRF-CEM = experiment: Growth inhibition of human CCRF-CEM cells; procedure, shortened: as §1
MCF7 = experiment: Growth inhibition of human MCF7 cells; procedure, shortened: as §1
SW-620 = experiment: Growth inhibition of human SW620 cells; procedure, shortened: as §2
NCI-H322M = experiment: Growth inhibition of human NCI-H322M cells; procedure, shortened: as §1
BT-549 = experiment: Growth inhibition of human BT549 cells; procedure, shortened: as §1
A549 = experiment: Growth inhibition of human A549 cells; procedure, shortened: as §1
[4] = read-out: LC50 (the source's name)

With `O=C1c2ccccc2C(=O)c2c1ccc1nsnc21` the GI50 (K562) was 1.92 µM, the LC50 (K562) was 41.2 µM and the TGI (K562) was 15.9 µM. It also gave a GI50 (U-251) of 1.61 µM, a TGI (U-251) of 2.96 µM and a CC50 (U-251; [4]) of 5.44 µM. The GI50 (SK-MEL-2) was 1.68 µM, the TGI (SK-MEL-2) was 4.22 µM and the CC50 (SK-MEL-2; [4]) was 22.5 µM. The GI50 (A498) was 12.4 µM, the TGI (A498) was 25.4 µM and the CC50 (A498; [4]) was 52 µM. The GI50 (HOP-62) was 1.28 µM, the TGI (HOP-62) was 3.31 µM and the CC50 (HOP-62; [4]) was 8.53 µM. The GI50 (SNB-19) was 2.28 µM, the TGI (SNB-19) was 5.82 µM and the CC50 (SNB-19; [4]) was 26 µM. For the same compound, the GI50 (CAKI-1) was 1.61 µM, the TGI (CAKI-1) was 2.96 µM and the CC50 (CAKI-1; [4]) was 5.44 µM. It also gave a GI50 (EKVX) of 1.55 µM, a TGI (EKVX) of 3.45 µM and a CC50 (EKVX; [4]) of 7.66 µM. The GI50 (OVCAR-5) was 1.91 µM, the TGI (OVCAR-5) was 4.11 µM and the CC50 (OVCAR-5; [4]) was 8.84 µM. The GI50 (T47D) was 1.39 µM, the LC50 (T47D) was 8.27 µM and the TGI (T47D) was 3.39 µM. It also gave a GI50 (SN12C) of 1.33 µM, a TGI (SN12C) of 3.17 µM and a CC50 (SN12C; [4]) of 7.56 µM. The GI50 (DU-145) was 1.67 µM, the TGI (DU-145) was 3.24 µM and the CC50 (DU-145; [4]) was 6.27 µM. For the same compound, the GI50 (SNB-75) was 2.03 µM, the TGI (SNB-75) was 5.2 µM and the CC50 (SNB-75; [4]) was 18.6 µM. The GI50 (NCI/ADR-RES) was 1.86 µM, the TGI (NCI/ADR-RES) was 12.6 µM and the CC50 (NCI/ADR-RES; [4]) was greater than 100 µM. It also gave a GI50 (RXF 393) of 1.75 µM, a TGI (RXF 393) of 4.4 µM and a CC50 (RXF 393; [4]) of 14.6 µM. For the same compound, the GI50 (NCI-H460) was 3.27 µM, the TGI (NCI-H460) was 14.3 µM and the CC50 (NCI-H460; [4]) was 47.3 µM. The GI50 (M14) was 2.15 µM, the TGI (M14) was 4.85 µM and the CC50 (M14; [4]) was greater than 100 µM. For the same compound, the GI50 (UACC-62) was 1.45 µM, the TGI (UACC-62) was 2.9 µM and the CC50 (UACC-62; [4]) was 5.79 µM. For the same compound, the GI50 (IGROV-1 [1]) was 1.36 µM, the TGI (IGROV-1 [1]) was 2.94 µM and the CC50 (IGROV-1 [1]; [4]) was 6.35 µM. The GI50 (Malme-3M) was 1.66 µM, the TGI (Malme-3M) was 3.15 µM and the CC50 (Malme-3M; [4]) was 5.96 µM. For the same compound, the GI50 (SF-539) was 1.46 µM, the TGI (SF-539) was 2.94 µM and the CC50 (SF-539; [4]) was 5.91 µM. For the same compound, the GI50 (786-0) was 6.17 µM, the TGI (786-0) was 19.3 µM and the CC50 (786-0; [4]) was 50.4 µM. The GI50 (MDA-MB-435) was 1.91 µM, the TGI (MDA-MB-435) was 3.31 µM and the CC50 (MDA-MB-435; [4]) was 5.76 µM. For the same compound, the GI50 [2] was 1.18 µM, the TGI [2] was 3.46 µM and the CC50 [2, 4] was greater than 100 µM. For the same compound, the GI50 (HCT-116) was 1.93 µM, the TGI (HCT-116) was 5.4 µM and the CC50 (HCT-116; [4]) was greater than 100 µM. It also gave a growth at 10 µM (IGROV-1 [3]) of -88.3%, a GI50 (SK-MEL-5) of 1.58 µM and a TGI (SK-MEL-5) of 2.92 µM. For the same compound, the CC50 (SK-MEL-5; [4]) was 5.41 µM, the GI50 (HT-29) was 13.4 µM and the TGI (HT-29) was 50.4 µM. For the same compound, the CC50 (HT-29; [4]) was greater than 100 µM, the GI50 (UACC-257) was 1.74 µM and the TGI (UACC-257) was 3.51 µM. The CC50 (UACC-257; [4]) was 7.09 µM, the GI50 (OVCAR-4) was 0.65 µM and the TGI (OVCAR-4) was 2.17 µM. The CC50 (OVCAR-4; [4]) was 5.57 µM, the GI50 (TK-10) was 2.85 µM and the TGI (TK-10) was 10.9 µM. It also gave a CC50 (TK-10; [4]) of 50.4 µM, a GI50 (SF-295) of 1.9 µM and a TGI (SF-295) of 4.04 µM. It also gave a CC50 (SF-295; [4]) of 8.56 µM, a GI50 (NCI-H522) of 1.66 µM and a TGI (NCI-H522) of 3.93 µM. It also gave a CC50 (NCI-H522; [4]) of 9.31 µM, a GI50 (CCRF-CEM) of 1.08 µM and a TGI (CCRF-CEM) of 4.1 µM. The CC50 (CCRF-CEM; [4]) was greater than 100 µM, the GI50 (MCF7) was 1.53 µM and the TGI (MCF7) was 3.34 µM. For the same compound, the CC50 (MCF7; [4]) was 7.29 µM, the GI50 (SW-620) was 1.79 µM and the TGI (SW-620) was 3.5 µM. It also gave a CC50 (SW-620; [4]) of 6.84 µM, a GI50 (NCI-H322M) of 17.4 µM and a TGI (NCI-H322M) of 47.8 µM. It also gave a CC50 (NCI-H322M; [4]) greater than 100 µM, a GI50 (BT-549) of 1.63 µM and an LC50 (BT-549) of 6.01 µM. For the same compound, the TGI (BT-549) was 3.13 µM, the GI50 (A549) was 14.7 µM and the TGI (A549) was 36.6 µM. The CC50 (A549; [4]) was 91 µM.
